Laboratory results taken from PMC3048907 (Journal of medicinal chemistry, 2011).
One block for each compound: values may come before it.

Tests used:
[1] = system: KB-VIN (MDR line overexpressing P-glycoprotein); experiment: Antiproliferative activity assay; format: cell-based, human; settings: SRB assay, three days in culture; NA = not active, 20 μg/mL did not reach 50% inhibition
human tumor cell lines = experiment: Antiproliferative activity across the human tumor cell line panel; format: cell-based
Method in brief: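 Cells kept in RPMI-1640 with 25 mM HEPES, 0.25% bicarbonate, 10% FBS and 100 μg/mL kanamycin; trypsinized, seeded at 1500–7500 cells/well. Test compound added from DMSO stock diluted in medium (DMSO ≤0.5% v/v). After 3 days, cells fixed in cold 50% TCA, stained with 0.4% sulforhodamine B, A562 read. GI50 = 50% growth reduction vs untreated; mean of ≥3 determinations.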

KB-VIN versus KB = settings: P-gp overexpressing MDR tumor cell line vs non-MDR; cited from earlier work
[2] = system: A549 cells (microtubules and spindles); experiment: Immunofluorescence staining of tubulin; format: cell-based, human; settings: for microtubules (α-tubulin immunofluorescence) / mitotic spindles (α-tubulin immunofluorescence): A549, 24 h, 0.1 nM 21, 100 nM colchicine, 1.5 nM pacritaxel, 500 nM doxorubicin; for concentration at which antimicrotubule activity was seen: within 24 hr
KB-VIN cells = experiment: Verapamil reversal experiments; format: cell-based, human; settings: for effect of verapamil co-treatment on cytotoxic activity (MDR-selectivity): co-treatment with verapamil 1 μg/mL
tubulin = experiment: Tubulin assembly assay; format: biochemical; settings: 10 μM tubulin, 20 min at 30 °C, highest concentration evaluated 40 μM

GI50 KB-VIN [1]: active
Structure (SMILES): CC1=C(O)C(C)(C)c2oc(-c3ccccc3)cc(=O)c2C1=O [Compound 1, desmosdumotin B]
activity against all non-MDR tumor cells (human tumor cell lines): non-active
selectivity index [collateral sensitivity (CS), activity ratio of MDR line versus non-MDR line] (KB-VIN versus KB): greater than 20

Structure (SMILES): COc1cccc2c1C(=O)c1c(O)c3c(c(O)c1C2=O)C[C@@](O)(C(=O)CO)C[C@@H]3O[C@H]1C[C@H](N)[C@H](O)[C@H](C)O1 [doxorubicine]
microtubules (α-tubulin immunofluorescence) [2]: detectable
mitotic spindles (α-tubulin immunofluorescence) [2]: undetectable

Structure (SMILES): COc1ccc(CCN(C)CCCC(C#N)(c2ccc(OC)c(OC)c2)C(C)C)cc1OC (stereo not shown) [verapamil]
effect of verapamil alone on replication of KB-VIN cells (KB-VIN cells; verapamil 1 μg/mL): no effect

Structure (SMILES): COc1cc2c(c(OC)c1OC)-c1ccc(OC)c(=O)cc1[C@@H](NC(C)=O)CC2 [colchicine]
microtubules (α-tubulin immunofluorescence) [2]: undetectable
mitotic spindles (α-tubulin immunofluorescence) [2]: undetectable
concentration at which antimicrotubule activity was seen ([2]; A549 cells): 100 nM

Structure (SMILES): CC(=O)O[C@H]1C(=O)[C@@]2(C)[C@H]([C@H](OC(=O)c3ccccc3)[C@]3(O)C[C@H](OC(=O)[C@H](O)[C@@H](NC(=O)c4ccccc4)c4ccccc4)C(C)=C1C3(C)C)[C@]1(OC(C)=O)CO[C@@H]1C[C@@H]2O [pacritaxel]
microtubules (α-tubulin immunofluorescence) [2]: detectable
mitotic spindles (α-tubulin immunofluorescence) [2]: clearly seen

Structure (SMILES): CCC1=C(O)c2c(oc(-c3csc4ccc(Br)cc34)cc2=O)C(CC)(CC)C1=O [Compound 24, 2-(5′-Bromobenzo[b]thiophen-3′-yl)-6,8,8-triethyldesmosdumotin B]
effect of verapamil co-treatment on cytotoxic activity (MDR-selectivity) (KB-VIN cells): partially reversed

Structure (SMILES): CCC1=C(O)c2c(oc(-c3cccc4ccsc34)cc2=O)C(CC)(CC)C1=O [Compound 27, 2-(Benzo[b]thiophen-7′-yl)-6,8,8-triethyldesmosdumotin B]
effect of verapamil co-treatment on cytotoxic activity (MDR-selectivity) (KB-VIN cells): partially reversed

Structure (SMILES): CCC1=C(O)c2c(oc(-c3csc4ccccc34)cc2=O)C(CC)(CC)C1=O [Compound 21, 2-(Benzo[b]thiophen-3′-yl)-6,8,8-triethyldesmosdumotin B]
microtubules (α-tubulin immunofluorescence) [2]: undetectable
mitotic spindles (α-tubulin immunofluorescence) [2]: undetectable
fold lower concentration than colchicine for antimicrotubule activity ([2]; A549 cells, 24 hr): 1000 fold
concentration at which antimicrotubule activity was seen ([2]; A549 cells): 0.1 nM

GI50 KB-VIN [1]: active
Inhibition of tubulin assembly IC50 ± SD (tubulin): inactive
IC50 (tubulin; read-out: Inhibition of tubulin assembly IC50 ± SD): > 40 µM
Structure (SMILES): CCC1=C(O)c2c(oc(-c3ccccc3)cc2=O)C(CC)(CC)C1=O [Compound 2]
activity against all non-MDR tumor cells (human tumor cell lines): non-active

Inhibition of tubulin assembly IC50 ± SD (tubulin): Not obtainable ^c
Structure (SMILES): CCC1=C(O)c2c(oc(-c3ccc4ccccc4c3)cc2=O)C(CC)(CC)C1=O [Compound 11, 2-(Naphthalen-2′-yl)-6,8,8-triethyldesmosdumotin B]
